From BindingDB's records for doi:10.1039/c1md00059d (Centre National De La Recherche Scientifique, 2011)

Molecular target: T1, Vitamin D3 receptor A (Danio rerio, UniProt Q9PTN2)
T1 sequence (Q9PTN2 whole entry): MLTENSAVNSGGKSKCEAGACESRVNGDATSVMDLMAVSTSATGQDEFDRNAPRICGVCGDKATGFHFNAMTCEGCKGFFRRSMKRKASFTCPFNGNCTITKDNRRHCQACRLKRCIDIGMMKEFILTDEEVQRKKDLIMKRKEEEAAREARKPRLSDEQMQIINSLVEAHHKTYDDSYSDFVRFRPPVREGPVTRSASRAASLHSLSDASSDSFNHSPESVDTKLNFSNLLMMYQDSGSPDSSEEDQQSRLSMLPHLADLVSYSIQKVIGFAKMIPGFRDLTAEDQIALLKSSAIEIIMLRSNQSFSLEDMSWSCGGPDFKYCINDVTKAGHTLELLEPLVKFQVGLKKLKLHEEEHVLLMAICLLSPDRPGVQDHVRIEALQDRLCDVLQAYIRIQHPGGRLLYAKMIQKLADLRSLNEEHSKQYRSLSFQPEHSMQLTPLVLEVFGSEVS
Assay: Agonist activity at zebrafish VDR LBD assessed as binding affinity to TAMRA-labeled SRC-1 peptide by fluorescence anisotropy assay
Summary of the method: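 Titrations were run in the presence of ligand, and peptide recruitment was monitored by fluorescence anisotropy to derive kd.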

Kd [nM] | Compound
3300 | C=C1/C(=C\C=C2/CCC[C@]3(C)[C@@H](C(CCCC(C)(C)O)CCCC(C)(C)O)CC[C@@H]23)C[C@H](O)C[C@H]1O
1800 | [2H]C([2H])([2H])C(O)(CCC[C@@H](CC#CC(O)(C(F)(F)F)C(F)(F)F)[C@H]1CC[C@H]2/C(=C/C=C3C[C@H](O)C[C@@H](O)C3)CCC[C@]12C)C([2H])([2H])[2H]
1800 | [2H]C([2H])([2H])C(O)(CCC[C@H](CC#CC(O)(C(F)(F)F)C(F)(F)F)[C@H]1CC[C@H]2/C(=C/C=C3C[C@H](O)C[C@@H](O)C3)CCC[C@]12C)C([2H])([2H])[2H]
